Laboratory results as given in ChEMBL document CHEMBL5653631, “A Potent and Selective ULK1 Inhibitor Suppresses Autophagy and Sensitizes Cancer Cells to Nutrient Stress” (iScience, 2018).

How the values were obtained:
[1] = biological target: Activin receptor type-1-like (Homo sapiens) (UniProt P37023); experiment: Inhibition of human recombinant ALK1 at 15 nM in presence of ATP by radiometric assay relative to control
Procedure, shortened: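 Panel of 327 recombinant human kinases, each assayed in vitro by radiometric activity assay in duplicate at a single inhibitor concentration per compound, chosen with reference to its ULK1 inhibition. Activity remaining was expressed as percent of vehicle control, and percent inhibition was calculated as 100 minus percent activity remaining.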

[2] = biological target: Serine/threonine-protein kinase PLK1 (Homo sapiens) (UniProt P53350); experiment: Inhibition of human recombinant PLK1 at 15 nM in presence of ATP by radiometric assay relative to control
[3] = biological target: Tyrosine-protein kinase SYK (Homo sapiens) (UniProt P43405); experiment: Inhibition of human recombinant SYK at 15 nM in presence of ATP by radiometric assay relative to control
[4] = biological target: Mitogen-activated protein kinase kinase kinase 20 (Homo sapiens) (UniProt Q9NYL2); experiment: Inhibition of human recombinant ZAK at 15 nM related to control ULK1
[5] = biological target: T1, Ephrin type-A receptor 3 (Homo sapiens) (UniProt P29320); experiment: Inhibition of human recombinant EphA3 at 15 nM in presence of ATP by radiometric assay relative to control
T1 sequence (whole entry): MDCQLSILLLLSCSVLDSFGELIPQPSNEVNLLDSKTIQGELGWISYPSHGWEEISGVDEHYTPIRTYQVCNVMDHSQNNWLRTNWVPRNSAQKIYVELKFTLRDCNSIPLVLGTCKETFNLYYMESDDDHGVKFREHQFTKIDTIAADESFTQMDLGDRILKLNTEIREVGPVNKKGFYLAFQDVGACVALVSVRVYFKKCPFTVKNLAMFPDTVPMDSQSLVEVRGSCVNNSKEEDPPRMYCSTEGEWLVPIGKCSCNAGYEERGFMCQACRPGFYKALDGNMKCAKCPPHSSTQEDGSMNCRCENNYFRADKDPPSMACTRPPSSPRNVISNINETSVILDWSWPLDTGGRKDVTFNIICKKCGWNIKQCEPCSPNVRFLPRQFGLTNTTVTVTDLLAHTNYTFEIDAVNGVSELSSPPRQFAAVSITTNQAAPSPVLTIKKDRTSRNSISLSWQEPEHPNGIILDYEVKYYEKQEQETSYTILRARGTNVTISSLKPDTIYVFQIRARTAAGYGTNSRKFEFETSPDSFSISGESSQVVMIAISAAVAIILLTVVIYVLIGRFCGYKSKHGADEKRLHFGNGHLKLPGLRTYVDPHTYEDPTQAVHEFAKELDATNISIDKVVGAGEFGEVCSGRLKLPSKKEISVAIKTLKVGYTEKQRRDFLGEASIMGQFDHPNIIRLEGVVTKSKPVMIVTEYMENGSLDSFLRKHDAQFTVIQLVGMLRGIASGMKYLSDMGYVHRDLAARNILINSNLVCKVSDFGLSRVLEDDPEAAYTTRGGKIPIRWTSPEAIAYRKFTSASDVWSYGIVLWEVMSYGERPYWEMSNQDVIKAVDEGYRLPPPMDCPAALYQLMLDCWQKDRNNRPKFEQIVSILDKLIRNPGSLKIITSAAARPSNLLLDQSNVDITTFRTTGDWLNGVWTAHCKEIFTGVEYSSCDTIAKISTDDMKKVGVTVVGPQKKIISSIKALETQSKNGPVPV

[6] = biological target: T2, Ephrin type-B receptor 2 (Homo sapiens) (UniProt P29323); experiment: Inhibition of human recombinant EphB2 at 15 nM in presence of ATP by radiometric assay relative to control
T2 sequence (whole entry): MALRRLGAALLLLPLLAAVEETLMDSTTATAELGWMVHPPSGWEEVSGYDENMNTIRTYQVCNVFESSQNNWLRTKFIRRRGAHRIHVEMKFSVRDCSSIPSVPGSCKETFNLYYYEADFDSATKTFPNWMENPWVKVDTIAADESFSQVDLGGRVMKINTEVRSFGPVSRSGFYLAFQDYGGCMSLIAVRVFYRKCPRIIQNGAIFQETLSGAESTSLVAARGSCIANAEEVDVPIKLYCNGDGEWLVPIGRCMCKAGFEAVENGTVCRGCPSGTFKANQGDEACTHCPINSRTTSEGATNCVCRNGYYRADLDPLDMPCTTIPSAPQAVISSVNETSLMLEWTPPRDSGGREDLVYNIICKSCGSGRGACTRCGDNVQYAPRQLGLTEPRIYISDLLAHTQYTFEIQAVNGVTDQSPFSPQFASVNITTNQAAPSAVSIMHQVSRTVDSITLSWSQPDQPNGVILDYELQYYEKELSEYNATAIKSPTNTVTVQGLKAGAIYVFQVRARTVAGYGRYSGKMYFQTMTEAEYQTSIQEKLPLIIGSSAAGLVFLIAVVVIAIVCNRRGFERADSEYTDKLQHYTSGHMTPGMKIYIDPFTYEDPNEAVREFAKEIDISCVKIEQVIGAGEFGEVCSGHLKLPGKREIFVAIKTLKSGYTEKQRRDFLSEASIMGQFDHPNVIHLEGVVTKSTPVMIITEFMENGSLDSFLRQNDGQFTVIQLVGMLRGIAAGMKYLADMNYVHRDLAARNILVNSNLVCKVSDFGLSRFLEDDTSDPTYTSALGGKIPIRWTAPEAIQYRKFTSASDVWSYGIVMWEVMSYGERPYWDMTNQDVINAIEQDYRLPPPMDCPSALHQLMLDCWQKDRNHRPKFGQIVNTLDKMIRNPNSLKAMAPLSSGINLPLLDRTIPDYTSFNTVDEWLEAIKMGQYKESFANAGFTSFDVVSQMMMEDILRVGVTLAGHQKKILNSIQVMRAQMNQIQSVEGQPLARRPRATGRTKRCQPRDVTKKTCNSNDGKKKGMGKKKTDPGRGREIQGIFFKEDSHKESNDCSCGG

[7] = biological target: Mast/stem cell growth factor receptor Kit (Homo sapiens) (UniProt P10721); experiment: Inhibition of human recombinant KIT at 40 nM related to control ULK1
Mast/stem cell growth factor receptor Kit (Homo sapiens), sequence (P10721 whole entry): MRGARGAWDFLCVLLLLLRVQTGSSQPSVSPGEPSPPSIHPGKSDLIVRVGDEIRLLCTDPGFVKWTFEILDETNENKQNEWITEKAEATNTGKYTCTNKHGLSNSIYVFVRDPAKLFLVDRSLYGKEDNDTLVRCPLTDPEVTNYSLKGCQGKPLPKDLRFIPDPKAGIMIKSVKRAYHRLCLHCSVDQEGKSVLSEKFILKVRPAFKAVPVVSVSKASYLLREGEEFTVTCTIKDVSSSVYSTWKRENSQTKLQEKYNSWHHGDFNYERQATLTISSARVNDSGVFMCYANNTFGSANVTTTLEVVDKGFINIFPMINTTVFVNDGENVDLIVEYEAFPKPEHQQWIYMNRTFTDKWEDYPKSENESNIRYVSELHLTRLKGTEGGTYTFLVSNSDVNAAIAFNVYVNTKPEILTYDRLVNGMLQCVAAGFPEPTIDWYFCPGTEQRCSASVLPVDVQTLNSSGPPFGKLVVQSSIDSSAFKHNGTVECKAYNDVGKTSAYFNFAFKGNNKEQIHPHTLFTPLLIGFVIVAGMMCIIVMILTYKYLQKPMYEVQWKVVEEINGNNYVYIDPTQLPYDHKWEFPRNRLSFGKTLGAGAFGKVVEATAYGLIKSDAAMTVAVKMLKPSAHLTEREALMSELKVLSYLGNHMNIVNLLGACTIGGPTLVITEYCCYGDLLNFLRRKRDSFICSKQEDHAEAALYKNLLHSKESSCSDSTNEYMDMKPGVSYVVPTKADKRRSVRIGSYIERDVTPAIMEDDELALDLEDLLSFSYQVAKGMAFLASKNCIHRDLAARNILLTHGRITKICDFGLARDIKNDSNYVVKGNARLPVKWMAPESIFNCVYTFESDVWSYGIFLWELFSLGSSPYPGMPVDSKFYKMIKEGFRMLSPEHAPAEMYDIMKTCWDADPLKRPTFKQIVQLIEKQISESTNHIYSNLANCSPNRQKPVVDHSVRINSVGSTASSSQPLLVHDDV

Mitogen-activated protein kinase kinase kinase 20 (Homo sapiens), sequence (Q9NYL2 2-800 limits assumed): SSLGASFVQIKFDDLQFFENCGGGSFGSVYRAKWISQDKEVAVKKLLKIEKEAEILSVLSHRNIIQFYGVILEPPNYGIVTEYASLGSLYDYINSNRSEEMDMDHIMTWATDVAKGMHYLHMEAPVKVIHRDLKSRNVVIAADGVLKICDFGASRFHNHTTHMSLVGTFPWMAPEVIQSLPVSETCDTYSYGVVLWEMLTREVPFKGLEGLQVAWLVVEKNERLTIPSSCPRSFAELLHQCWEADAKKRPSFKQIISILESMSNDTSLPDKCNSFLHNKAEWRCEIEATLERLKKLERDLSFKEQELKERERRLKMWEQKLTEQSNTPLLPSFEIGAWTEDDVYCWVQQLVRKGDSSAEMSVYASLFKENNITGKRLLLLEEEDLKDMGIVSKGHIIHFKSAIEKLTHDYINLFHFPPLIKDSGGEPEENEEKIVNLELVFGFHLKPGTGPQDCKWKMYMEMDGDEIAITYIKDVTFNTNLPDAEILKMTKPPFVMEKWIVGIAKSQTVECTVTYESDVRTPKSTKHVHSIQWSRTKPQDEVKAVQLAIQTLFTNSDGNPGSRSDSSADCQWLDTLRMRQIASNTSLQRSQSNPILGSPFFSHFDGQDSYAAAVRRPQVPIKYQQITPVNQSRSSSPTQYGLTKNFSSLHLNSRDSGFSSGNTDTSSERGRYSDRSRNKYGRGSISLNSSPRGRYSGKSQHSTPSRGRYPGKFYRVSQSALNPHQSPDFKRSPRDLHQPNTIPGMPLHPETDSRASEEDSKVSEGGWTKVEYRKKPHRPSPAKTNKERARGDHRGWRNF
Serine/threonine-protein kinase PLK1 (Homo sapiens), sequence (P53350 whole entry): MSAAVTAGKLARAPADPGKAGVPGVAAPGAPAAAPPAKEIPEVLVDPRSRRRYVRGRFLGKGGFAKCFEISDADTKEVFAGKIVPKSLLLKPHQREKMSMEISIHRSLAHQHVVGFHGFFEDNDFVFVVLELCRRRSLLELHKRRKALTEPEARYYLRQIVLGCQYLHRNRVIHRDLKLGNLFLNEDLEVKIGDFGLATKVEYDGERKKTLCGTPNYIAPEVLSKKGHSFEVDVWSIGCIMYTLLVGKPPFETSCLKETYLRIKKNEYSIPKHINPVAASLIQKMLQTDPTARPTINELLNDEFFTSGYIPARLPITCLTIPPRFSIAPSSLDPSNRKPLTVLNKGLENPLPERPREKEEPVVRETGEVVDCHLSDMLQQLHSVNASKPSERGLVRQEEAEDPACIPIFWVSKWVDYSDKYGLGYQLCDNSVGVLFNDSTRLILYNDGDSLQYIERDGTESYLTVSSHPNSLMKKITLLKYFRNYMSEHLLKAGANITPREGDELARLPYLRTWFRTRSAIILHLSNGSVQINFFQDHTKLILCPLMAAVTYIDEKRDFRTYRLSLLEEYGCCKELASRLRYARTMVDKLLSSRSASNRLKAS
Activin receptor type-1-like (Homo sapiens), sequence (P37023 whole entry): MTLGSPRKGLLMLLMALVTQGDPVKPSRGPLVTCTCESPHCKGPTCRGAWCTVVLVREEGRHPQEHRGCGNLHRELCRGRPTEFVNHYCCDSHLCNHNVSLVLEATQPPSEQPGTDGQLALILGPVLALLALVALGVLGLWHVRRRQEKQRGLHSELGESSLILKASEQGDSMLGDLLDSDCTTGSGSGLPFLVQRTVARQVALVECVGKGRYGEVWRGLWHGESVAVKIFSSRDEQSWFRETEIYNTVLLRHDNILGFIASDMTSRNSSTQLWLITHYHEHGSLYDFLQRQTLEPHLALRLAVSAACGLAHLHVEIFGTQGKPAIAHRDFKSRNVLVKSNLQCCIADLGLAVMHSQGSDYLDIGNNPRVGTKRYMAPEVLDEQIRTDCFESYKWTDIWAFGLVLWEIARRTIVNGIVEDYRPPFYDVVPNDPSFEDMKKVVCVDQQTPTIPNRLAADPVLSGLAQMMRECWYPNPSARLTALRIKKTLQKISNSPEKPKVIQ

inhibition [1]	inhibition [2]	inhibition [3]	fold change (FC) [4]	inhibition [5]	inhibition [6]	fold change (FC) [7]	Structure (SMILES)
7%	1%	0%	0.3	3%	7%		CC(C)[C@H](NC(=O)c1cc(-c2cnn3cc(-c4ccc(OCCN5CCCCC5)cc4)cnc23)cs1)C(F)(F)F
						0	O=C(N[C@@H](C1CC1)C(F)(F)F)c1cc(-c2cnn3cc(-c4ccc(F)cc4)cnc23)cs1
